Data taken from article PMC2819108 (Bioorganic & medicinal chemistry, 2009).

How the values were obtained:
MCF-7 cells = experiment: Cell cycle assay; assay type: cell-based, human; settings: up to 5 μM; 48 h treatment; Fig. 3
How it was run: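 MCF-7 cells at 2×10^5 cells/ml were seeded in DMEM with 5% fetal calf serum and left overnight at 37 °C to attach. Different concentrations of test compound were then added. After 48 h of treatment, cell-cycle distribution was measured by flow cytometry.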

rat thoracic aorta rings = experiment: Aortic ring assay; settings: 5 μM; day 6; Fig. 5
How it was run: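 Thoracic aortas from normal 1–2-month-old rats were excised into ice-cold PBS, cleaned of fibroadipose tissue, and cut into 1–1.5 mm cross-sections. Sections were washed five times in PBS, embedded in Matrigel on coverslips, and held 15 min at 37 °C, 5% CO2. EBM2 containing test compound (1–100 µM) was then added. Sprouting was examined on day 6 against an untreated control.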

[1] = tested on: HUVEC (human umbilical vein endothelial cells); experiment: Angiogenesis assay in vitro; assay type: cell-based; settings: 1 μM; 16 h treatment; Fig. 4
How it was run: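 HUVEC (1×10^5 cells) seeded on Matrigel in EBM-2 medium and treated with the test compound over several dose ranges (figure panels: 1 and 10 µM, with untreated control). Tube formation was observed after 16 h of treatment.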

A-10 cells = experiment: Loss of microtubules in A-10 cells; assay type: cell-based; settings: 20 μM compound; Fig. 2
[2] = tested on: 54 human cancer cell lines; experiment: NCI human cancer cell proliferation assay; assay type: cell-based; settings: 48 h, read-out: GI50 in 16 of the 54 cell lines
How it was run: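 The NCI human tumour cell line panel was exposed to test compound at five concentrations in 10-fold serial dilution for 48 h. Growth inhibition was read as total cell protein by sulforhodamine B assay. GI50 was calculated from log dose-response curves.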

[3] = tested on: MCF-7 human breast carcinoma cells; experiment: MCF-7 cell proliferation assay; assay type: cell-based; settings: relative to CA-4

SMILES | effect on MCF-7 cell cycle (G2/M phase arrest) (MCF-7 cells) | functional angiogenesis in aortic ring assay (sprout formation) (rat thoracic aorta rings) | HUVEC tube formation [1] | effect on interphase microtubule network of A-10 cells (A-10 cells) | GI50 [2] [nM] | fold less active than CA-4 as inhibitor of MCF-7 cell growth [3]
COc1ccc(/C=C/C(=O)c2cc(OC)c(OC)c(OC)c2)cc1B(O)O [compound 4, 2-Methoxy-5-[(1E)-3-oxo-3-(3,4,5-trimethoxyphenyl)prop-1-en-1-yl]boronic acid] | did not cause significant G2/M phase arrest | dramatically inhibited functional angiogenesis | significantly inhibited the tube formation | extensive thinning of the network of microtubules | 10 to 200 | 
COc1ccc(/C=C/C(=O)c2cc(OC)c(OC)c(OC)c2)cc1O [compound 6, (2E)-3-(3-Hydroxy-4-methoxyphenyl)-1-(3,4,5-trimethoxyphenyl) prop-2-en-1-one] |  |  |  | complete disappearance of the microtubule network |  | 3–4 fold
